The target in data set [1] is T1, Peroxisome proliferator-activated receptor alpha (Homo sapiens) (UniProt Q07869).
T1 sequence (whole entry): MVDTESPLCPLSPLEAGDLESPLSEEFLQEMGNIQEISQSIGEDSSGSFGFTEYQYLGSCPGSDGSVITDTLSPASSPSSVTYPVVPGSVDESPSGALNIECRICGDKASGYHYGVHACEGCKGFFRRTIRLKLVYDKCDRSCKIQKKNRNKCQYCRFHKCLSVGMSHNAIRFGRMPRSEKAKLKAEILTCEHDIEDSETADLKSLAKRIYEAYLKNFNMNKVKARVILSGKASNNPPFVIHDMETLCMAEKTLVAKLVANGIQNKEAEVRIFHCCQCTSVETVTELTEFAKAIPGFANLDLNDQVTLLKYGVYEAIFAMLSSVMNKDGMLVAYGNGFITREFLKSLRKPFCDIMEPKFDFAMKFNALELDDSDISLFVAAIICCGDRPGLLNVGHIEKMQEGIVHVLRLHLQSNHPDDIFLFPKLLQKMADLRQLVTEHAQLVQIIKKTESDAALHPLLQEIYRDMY
The data set is described as follows: Displacement of [3H]-[…] from PPARalpha (unknown origin) expressed in baculovirus infected Sf9 insect cells upto 30 uM measured after 10 hrs by microbeta scintillation counting analysis. Particulars: dose microM <=30, time 10.0 hrs. The method in brief:
(§1)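 Scintillation proximity assay. Sf9 lysates with baculovirus-expressed PPARα (0.3 μg), PPARδ (0.5 μg) or PPARγ (1.25 μg), each with RXRα, were bound via biotinylated DR2 oligo (0.126 nM) to streptavidin yttrium silicate beads. Buffer was HEPES pH 7.8 with KCl, MgCl2, DTT, CHAPS, 14% glycerol and salmon sperm DNA. A 3H reference agonist ligand was used, with 11 compound concentrations, for 10 h. Nonspecific binding was defined with 10000 nM unlabeled reference. Ki was derived from IC50.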

Data set [2] concerns Mus musculus. The data set is described as follows: Hypoglycemic activity in Balb/c mouse assessed as effective dose causing reduction in blood glucose level administered orally 60 mins prior to glucose challenge measured for 60 mins by IPGTT. Type of data set: functional. Particulars: po, 1 h.
Data set [3] has as its target T2, Free fatty acid receptor 1 (Homo sapiens, UniProt O14842). The data set is described as follows: Displacement of [3H]-(S)-2-(6-((2',6'-dimethyl-4'-(3-(methylsulfonyl)propoxy)biphenyl-3-yl)methoxy)-2,3-dihydrobenzofuran-3-yl)acetic acid from human recombinant full-length GPR40 expressed in human HEK293 cell membrane assessed as dissociation constant measured after 2 hrs by radioligand competitive assay. In kind it is cell membranes.

Data set [4] is described as follows: Dissociation constant, pKa2 of compound by potentiometric method. Type of data set: physicochemical. The method in brief: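 pKa values measured potentiometrically.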
Data set [5] addresses T2, Free fatty acid receptor 1. The data set is described as follows: Agonist activity at human recombinant full-length Prolink-tagged GPR40 fused with EA-tagged beta-arrestin expressed in human HEK293 cells assessed as induction of beta-arrestin recruitment measured after 90 mins by beta-galactosidase based PathHunter assay. In kind it is cell-based. The method in brief:
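PathHunter β-gal complementation. Cells were incubated overnight at 5000/well in medium with 1% heat-inactivated FBS. Compound was added as a 20-point 2-fold series from a top final of 100 μM (1% DMSO) for 90 min at 37 °C, followed by detection reagents and chemiluminescence read after 1 h at rt.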

Data set [6] addresses T3, Peroxisome proliferator-activated receptor delta (Homo sapiens) (UniProt Q03181).
T3 sequence (whole entry): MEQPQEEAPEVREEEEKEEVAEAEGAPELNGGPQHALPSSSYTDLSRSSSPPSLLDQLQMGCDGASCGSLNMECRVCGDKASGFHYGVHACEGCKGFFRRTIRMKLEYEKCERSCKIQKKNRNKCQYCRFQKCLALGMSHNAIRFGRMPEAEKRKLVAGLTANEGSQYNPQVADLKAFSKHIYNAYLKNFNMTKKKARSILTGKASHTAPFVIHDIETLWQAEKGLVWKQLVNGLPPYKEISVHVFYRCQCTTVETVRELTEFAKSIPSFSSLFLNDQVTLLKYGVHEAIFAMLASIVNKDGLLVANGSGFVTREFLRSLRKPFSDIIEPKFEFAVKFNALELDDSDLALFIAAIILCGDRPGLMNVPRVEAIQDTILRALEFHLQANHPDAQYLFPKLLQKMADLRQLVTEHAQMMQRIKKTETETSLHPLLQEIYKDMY
The data set is described as follows: Displacement of [3H]-[…] from PPARdelta (unknown origin) expressed in baculovirus infected Sf9 insect cells upto 30 uM measured after 10 hrs by microbeta scintillation counting analysis. The settings on record: dose microM <=30, time 10.0 hrs. In short, it runs like this:
as §1

Data set [7] in a line: Protein binding in plasma (unknown origin) by equilibrium dialysis method. Type of data set: ADME, cell-free. Particulars: human, read-out: PPB. The method in brief:
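Plasma protein binding measured by equilibrium dialysis.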

Data set [8] is described as follows: Drug metabolism in rat hepatocytes assessed as glucuronidation by LC-MS/MS analysis. In kind it is ADME, cell-based, Hepatocyte.
Data set [9] has as its target Voltage-gated inwardly rectifying potassium channel KCNH2 (Homo sapiens, UniProt Q12809). The data set is described as follows: Inhibition of human ERG at 10 to 100 uM. The settings on record: dose 10-100 µM.
Data set [10] in a line: Solubility of the compound in 0.01 N HCl. In kind it is physicochemical.
For data set [11], the system named is Rattus norvegicus. The data set is described as follows: Hypoglycemic activity in Zucker fatty diabetes mellitus rat model assessed as increase in insulin levels in plasma at 0.03 to 1 mg/kg, po administered for 21 days and measured at 10 to 60 mins post glucose challenge on day 21 by OGTT. The settings on record: dose 0.03-1 mg/kg, time 21.0 day. In kind it is functional, organism-based.

For data set [12], the system named is Mus musculus. The data set is described as follows: Hypoglycemic activity in Balb/c mouse assessed as reduction in blood glucose level at 0.03 to 3 mg/kg, po administered 60 mins prior to glucose challenge and measured at 7 to 60 mins by IPGTT. Type of data set: functional, organism-based. Particulars: dose 0.03-3 mg/kg.
Data set [13] in a line: Metabolic stability in mouse liver microsomes assessed as compound hydrolysis incubated for 30 mins by LC-MS/MS analysis. Type of data set: ADME, Microsome. Particulars: read-out: Drug degradation. The method in brief: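 Incubated 30 min with mouse or human liver microsomes. Stability reported as % metabolized.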
Data set [14] deals with Mus musculus. In words: Agonist activity at GPR40 in Balb/c mouse assessed as increase in GLP-1 levels in blood at 30 mg/kg, po measured at 15 to 180 mins by ELISA. Type of data set: functional, organism-based. The settings on record: filed as agonist, time lower […], time upper 180.0 min.
Data set [15] can be described thus: Solubility of the compound in FaSSIF. In kind it is physicochemical.
For data set [16], the system named is Rattus norvegicus. In words: Hypoglycemic activity in Zucker fatty diabetes mellitus rat model assessed as reduction in blood glucose level administered orally for 21 days and measured at 10 to 60 mins post glucose challenge on day 21 by OGTT. Type of data set: functional, organism-based. Particulars: dose 0.03-1 mg/kg, time 21.0 day.
Data set [17] deals with RXR alpha/PPAR gamma (Homo sapiens) (UniProt P37231+P19793). In words: Agonist activity at human CMV-fused PPARgamma […]/RXRalpha (unknown origin) expressed in African green monkey CV1 cells transfected with luciferase plasmid assessed as maximum efficacy measured after 24 hrs by luciferase reporter gene assay relative to control. Type of data set: cell-based. The settings on record: CV-1. The method in brief:
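CV1 cells were transfected, in DMEM with 5% charcoal-stripped FBS, with CMV-driven full PPARγ and RXRα plus a 2×PPRE TK-promoter luciferase reporter. After overnight growth, cells were replated at 15000/well for 4 h, then treated with 0.17 nM–10 μM in half-log dilutions for 24 h. Lysate luminescence was expressed as % of the maximum from 10 μM reference PPARγ agonist and fit to a 4-parameter logistic.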

In data set [18] the test system is Rattus norvegicus. In words: Hypoglycemic activity in Zucker fatty diabetes mellitus rat model assessed as increase in insulin levels in plasma at 0.03 to 1 mg/kg, po administered for 21 days and measured at 10 to 60 mins post glucose challenge on day 1 by OGTT. In kind it is functional, organism-based. Particulars: dose 0.03-1 mg/kg, time 21.0 day.

Converted amounts (≈) assume the structure as drawn. The source made the active and inactive calls. The calls are words filed in the database; no cut-off is given here.

Sequence of Voltage-gated inwardly rectifying potassium channel KCNH2 (Q12809 whole entry): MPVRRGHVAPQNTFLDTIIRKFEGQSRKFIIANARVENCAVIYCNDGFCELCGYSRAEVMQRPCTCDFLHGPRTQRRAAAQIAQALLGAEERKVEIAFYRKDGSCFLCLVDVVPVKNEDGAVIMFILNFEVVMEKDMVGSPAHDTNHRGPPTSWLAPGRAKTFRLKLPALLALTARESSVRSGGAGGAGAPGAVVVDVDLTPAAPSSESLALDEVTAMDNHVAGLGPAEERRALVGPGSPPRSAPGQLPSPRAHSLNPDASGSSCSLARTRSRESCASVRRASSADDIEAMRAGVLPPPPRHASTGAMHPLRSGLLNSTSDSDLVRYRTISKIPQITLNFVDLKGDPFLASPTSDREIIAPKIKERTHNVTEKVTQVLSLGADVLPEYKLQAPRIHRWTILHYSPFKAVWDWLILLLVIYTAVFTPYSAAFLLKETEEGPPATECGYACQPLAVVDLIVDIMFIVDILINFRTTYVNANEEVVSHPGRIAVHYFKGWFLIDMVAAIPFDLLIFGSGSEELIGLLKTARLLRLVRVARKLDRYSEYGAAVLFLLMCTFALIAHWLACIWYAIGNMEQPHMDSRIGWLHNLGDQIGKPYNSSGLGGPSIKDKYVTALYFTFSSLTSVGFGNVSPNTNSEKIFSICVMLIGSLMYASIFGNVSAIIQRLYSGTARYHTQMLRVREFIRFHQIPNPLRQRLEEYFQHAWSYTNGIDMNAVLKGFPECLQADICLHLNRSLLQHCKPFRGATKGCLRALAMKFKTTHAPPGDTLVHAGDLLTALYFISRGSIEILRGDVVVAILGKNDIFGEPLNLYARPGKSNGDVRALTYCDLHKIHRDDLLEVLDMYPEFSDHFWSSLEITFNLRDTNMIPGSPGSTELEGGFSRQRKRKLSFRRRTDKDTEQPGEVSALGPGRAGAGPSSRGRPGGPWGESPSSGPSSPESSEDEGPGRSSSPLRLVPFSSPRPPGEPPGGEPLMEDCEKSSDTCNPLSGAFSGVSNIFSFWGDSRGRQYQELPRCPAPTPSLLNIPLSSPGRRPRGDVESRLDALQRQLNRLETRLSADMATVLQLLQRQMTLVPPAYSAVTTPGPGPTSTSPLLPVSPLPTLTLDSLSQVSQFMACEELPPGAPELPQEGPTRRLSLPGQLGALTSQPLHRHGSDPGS
T2 sequence (O14842 whole entry): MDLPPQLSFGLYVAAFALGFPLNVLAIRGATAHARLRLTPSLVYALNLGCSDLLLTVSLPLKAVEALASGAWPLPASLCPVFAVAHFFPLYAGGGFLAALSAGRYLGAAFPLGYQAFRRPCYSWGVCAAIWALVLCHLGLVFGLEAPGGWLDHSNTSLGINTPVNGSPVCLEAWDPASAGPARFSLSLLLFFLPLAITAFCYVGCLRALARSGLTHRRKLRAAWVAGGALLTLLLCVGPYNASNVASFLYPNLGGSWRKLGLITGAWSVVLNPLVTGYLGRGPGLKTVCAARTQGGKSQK

Take `CC#C[C@@H](CC(=O)O)c1ccc(OCc2ccc(CN3CCC4(CC3)CN(C)c3ccccc34)cc2)cc1`: the result in data set [1] and in data set [6] was inactive. For the same compound, the ED90 in data set [2] came to 11.7 mg/kg. For the same compound, the Kd in data set [3] was 9.5 nM. The compound also showed a pKa in data set [4] of 8.3. Moreover, the EC50 in data set [5] was found to be 56 nM. Also, the fraction unbound in [7] is below 0.01.
`O=C(O)C[C@@H](c1ccc(OCc2ccc3nc(-c4ccccc4)nn3c2)cc1)c1ccon1`: the result in data set [1] and in [6] was inactive. In addition, in data set [2], the ED90 is above 100 mg/kg. For the same compound, the Kd in [3] is 37 nM. Also, the EC50 in data set [5] was found to be 600 nM. Besides, the fraction unbound in [7] is below 0.01.
For `CC#C[C@@H](CC(=O)O)c1ccc(OCc2ccc(CN3CCC4(CCc5ccccc54)CC3)cc2)cc1`, the result in data set [1] and in data set [6] was inactive. In [2], the ED90 is 22 mg/kg. Also, the Kd in data set [3] was 2.2 nM. This compound returned a pKa in data set [4] of 8.6. Also, the EC50 in data set [5] is 11 nM. For the same compound, the fraction unbound in [7] is below 0.01.
Regarding `CC#C[C@@H](CC(=O)O)c1ccc(OCc2ccc(CN3CCCc4cccc(OC)c43)s2)cc1`, the Drug metabolism result in [8] is “Metabolite_Detected”. Also, in data set [9], the “inhibition (INH)” value was “Not Active”. Besides, the values for the solubility in data set [10] and in data set [15] were 46 µg/mL (≈ 96.7 µM) and 35 µg/mL (≈ 73.6 µM), respectively. For the same compound, the result in data set [11], in data set [12], in data set [14] and in data set [18] was Active. In [2], the ED90 is 5 mg/kg. For the same compound, the metabolised at 0.5 h in [13] is 38%. The pKa in data set [4] was found to be 6. Besides, the EC50 in [5] came out at 7 nM. Besides, in data set [16], the Activity entry was “Dose-dependent effect”. Further, the Emax in [17] came out at 8%. Moreover, the fraction unbound in data set [7] is below 0.01.
For the compound `O=C(O)CCc1ccc(OCc2ccc(CN3CCC4(C=Cc5ccccc54)CC3)cc2)cc1F`, the outcome in [1] and in data set [6] was inactive. In addition, in [2], the ED90 is above 100 mg/kg. Moreover, the Kd in [3] worked out at 58 nM. For the same compound, the pKa in data set [4] amounted to 7.7. The EC50 in data set [5] came out at 340 nM. For the same compound, the fraction unbound in data set [7] is below 0.01.
In the case of `CC#C[C@@H](CC(=O)O)c1ccc(OCc2ccc(CN3CCC4(C=Cc5ccccc54)CC3)s2)cc1`, the Drug metabolism result in [8] is “Metabolite_Detected”. The result in [1] and in data set [6] was inactive. In addition, the ED90 in [2] was 3.67 mg/kg. The Kd in data set [3] is 2 nM. In data set [4], this compound showed a pKa of 7.4. In addition, the EC50 in data set [5] is 5.3 nM. For the same compound, the fraction unbound in data set [7] was below 0.01.
Turning to `CC#C[C@@H](CC(=O)O)c1ccc(OCc2ccc(CN3CCC4(C=Cc5ccccc54)CC3)cc2)cc1` [LY2881835], in [8], the Drug metabolism entry is on record as “Metabolite_Detected”. Further, the “inhibition (INH)” value in data set [9] was “Not Active”. The figures for the solubility in [10] and in data set [15] were 13 µg/mL (≈ 26.4 µM) and 7 µg/mL (≈ 14.2 µM), respectively. Further, the outcome in data set [1] and in data set [6] was inactive. For the same compound, the outcome in data set [11], in data set [12], in [14] and in data set [18] was Active. The ED90 in data set [2] is 0.58 mg/kg. Besides, in data set [13], the metabolised at 0.5 h is 79%. Moreover, the Kd in data set [3] worked out at 2.5 nM. In [4], the pKa was 8.1. Moreover, the Activity result in data set [16] was “Dose-dependent effect”. Besides, the Emax in [17] is 7%. In addition, the fraction unbound in [7] was below 0.01.
Turning to `CC#C[C@@H](CC(=O)O)c1ccc(OCc2ccc(CN3CCC4(CCc5ccccc54)CC3)s2)cc1`, the Drug metabolism entry in data set [8] is recorded as “Metabolite_Detected”. The “inhibition (INH)” value in [9] is on record as “Not Active”. The solubility turned out to be 55 µg/mL (≈ 110 µM) in data set [10] and 6 µg/mL (≈ 12 µM) in [15]. In addition, the result in data set [1] and in [6] was inactive. Also, the result in [11], in data set [12], in data set [14] and in data set [18] was Active. Further, the ED90 in [2] was found to be 5.6 mg/kg. For the same compound, the metabolised at 0.5 h in [13] was 98%. For the same compound, the Kd in data set [3] was 3.5 nM. The compound also came in with a pKa in [4] of 7.9. The EC50 in [5] stood at 7.9 nM. Besides, the Activity entry in [16] was “Dose-dependent effect”. In data set [17], the Emax is 15%. The fraction unbound in data set [7] was below 0.01.
